Bioassay records from PubChem.
XiGFP reactiv = activators of X-chromosome reactivation in mouse fibroblasts. XiGFP mouse fibroblasts, % GFP-positive cells imaging, 3 d; cells co-treated with 5-aza-dC sensitizer; scaled so ellipticine positive control = 100%. activation, % at 7.58 µM. 360,000 tested, 0.055% active. AID 743238;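 active = mean normalized replicate activation at least 10% and every replicate at or above 10%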
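System: 68-5-11 XiGFP fibroblast line; Timing: 3 days compound exposure; Compound dosing: one concentration, pinned; Benchmarks: positive control ellipticine, 6 µM final; Buffer or medium: DMEM containing 5-aza-dC.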
ABHD5 PLIN5 PPI = ABHD5-PLIN5 protein interaction inhibition; Q00G26+Q8WTS1; Split G. princeps luciferase complementation, luminescence, 4 h; inhibition, % at 4 µM; 360,000 tested, 0.78% active; AID 602281;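 active = inhibition above the mean inhibition across every tested compound plus 3 SD, cut at about 22% in these data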
Rin1-Abl PPI inh = inhibitors of human Rin1-Abl protein interaction. P00519+Q13671. TR-FRET Rin1/Abl binding, biochemical. inhibition, % at 7.35 µM. 360,000 tested, 0.4% active. AID 588664; in the data active = inhibition above about 5%, passing the limit was not always enough
Rpn11 block = blocks the human proteasome subunit Rpn11; 360,000 tested, 0.59% active; AID 588493; human 26S proteasome, Ub4-pepOG fluorescence polarization; 20S core pre-blocked with epoxomicin; inhibition, % at 20 µM;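 active = inhibition at 20 µM, scaled to each plate's controls, above about 33%, limit read from the data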
Target sequence (O00487 whole entry, looked up): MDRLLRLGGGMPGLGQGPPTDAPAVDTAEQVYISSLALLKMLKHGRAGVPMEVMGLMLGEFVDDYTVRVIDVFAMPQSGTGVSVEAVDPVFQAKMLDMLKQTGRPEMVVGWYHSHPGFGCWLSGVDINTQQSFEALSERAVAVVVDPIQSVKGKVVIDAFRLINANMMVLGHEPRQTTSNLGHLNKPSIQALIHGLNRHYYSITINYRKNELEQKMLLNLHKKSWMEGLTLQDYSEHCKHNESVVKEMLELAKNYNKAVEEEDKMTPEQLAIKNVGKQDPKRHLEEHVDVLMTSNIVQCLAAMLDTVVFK
NadD inh = NadD (S. aureus) enzyme inhibition; purified NadD enzyme, colorimetric absorbance read-out; inhibition, % at 20 µM; 360,000 tested, 0.78% active; AID 602399; in the data active = inhibition above about 26%
Rin1-Abl confirm = Rin1-Abl interaction inhibition confirmation. shares compounds with Rin1-Abl PPI inh. TR-FRET Rin1-Abl binding, purified proteins. inhibition, % at 7.35 µM. 1,300 tested, 49% active. AID 602124
GFP quench = counter-screen for Rin1-Abl inhibitors: GFP fluorescence quenchers. shares compounds with Rin1-Abl PPI inh. inhibitors/quenchers counterscreen. inhibition, % at 6.75 µM. 1,300 tested, 8.5% active. AID 602125;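 note: ABL1-eGFP fusion protein alone without its partner RIN1-SBP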
GFP quench DR = counter-screen for Rin1-Abl inhibitors: GFP quenchers, dose response | shares compounds with Rin1-Abl PPI inh | GFP fluorescence interference/quenching counterscreen | IC50, µM | 230 tested, under 10 active; call rule not given here;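 note: ABL1-eGFP fusion protein alone without its RIN1 binding partner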
Hits are given with their value; . = inactive; / = no result shown. In the library only some 1.9% were active in any assay of this set; here they are far more common. Cut-off read from the data, not from the text of the source, unless noted: active = inhibition above about 6.5%; inactive = the rest.

SMILES	XiGFP reactiv	ABHD5 PLIN5 PPI	Rin1-Abl PPI inh	Rpn11 block	NadD inh	Rin1-Abl confirm	GFP quench	others
CCc1nn(CC(=O)N2CCC(C(N)=O)CC2)c(=O)c2cc3occc3n12	.	.	12	.	.	.	.
CC(NS(=O)(=O)c1ccc2c(c1)CC(C)N2C(=O)C1CC1)c1ccccc1 (stereo not drawn)	.	.	9.5	.	.	.	.
CNC[C@H]1Oc2c(NC(C)=O)cccc2C(=O)N(C)C[C@H]1C	.	/	/	/	/	/	/
CCC(=O)Nc1ccc2c(c1)C(=O)N(C)[C@H]1CC[C@@H](CC(=O)N3CCc4ccccc4C3)O[C@H]1CO2	.	/	/	/	/	/	/
O=C(O)CCN1C(=O)/C(=C2\C(=O)N(Cc3ccccc3Cl)c3ccccc32)SC1=S	.	.	.	.	.	/	/
Cc1ccc(-c2nc3ncccn3c2Nc2ccccc2C)o1	.	.	.	.	.	/	/
O=c1[nH]c(C2CCCN(S(=O)(=O)c3ccccc3)C2)nc2c1nnn2Cc1ccccc1 (stereo not drawn)	/	.	.	.	.	/	/
CC(=O)NC1=NN(C(C)=O)C(C)(c2ccco2)S1 (stereo not drawn)	.	.	8.7	.	.	.	.
Oc1ccc(/C=N/Nc2ncc(Br)cn2)c(O)c1	.	.	12	.	.	9.9	.
CCC(=O)OC1(C)C(=O)C=C2C=C(c3ccsc3)OC=C2C1=O (stereo not drawn)	/	.	.	.	.	/	/
CON(C)C(=O)CC1(CN(Cc2ccccc2)C(=O)OC(C)(C)C)CCCCC1	.	.	.	.	.	/	/
CCOC(=O)N=S(N)(=O)c1ccccc1 (stereo not drawn)	/	.	.	.	.	/	/
CCC(=O)c1ccc(OCc2cn(CC(=O)c3ccc(O)cc3)nn2)cc1	.	.	.	.	.	/	/
CC(=O)NS(=O)(=O)c1ccc(NS(=O)(=O)c2ccc(F)cc2)cc1	/	.	5.8	.	.	.	.
COc1ccc(S(=O)(=O)Nc2ccc3c(c2)CC(=O)N([C@@H](C)CO)C[C@@H](C)[C@@H](CN(C)C(=O)Nc2ccc4c(c2)OCO4)O3)cc1	.	/	/	/	/	/	/
Cc1ccsc1C(=O)NNC(=O)c1ccc(NS(=O)(=O)c2cccs2)cc1	.	.	10	.	.	.	.
Cc1ccc(NC(=O)CN2C(=O)C3C4C=CC(C4)C3C2=O)cc1 (stereo not drawn)	.	.	6.3	.	.	.	.
CN(C)c1ccc(C=C2SC(=S)NC2=O)cc1	.	.	.	/	.	/	/
O=C(CSc1ncccc1C(=O)O)c1ccc2ccccc2c1	/	.	.	.	.	/	/
C[C@@H]1CCCCO[C@@H](CN(C)S(=O)(=O)c2ccccc2)[C@@H](C)CN([C@H](C)CO)C(=O)c2cc(NS(=O)(=O)c3ccc(F)cc3)ccc2O1	.	.	51	.	.	60	.	GFP quench DR=.
COc1cc2c[n+](C)c3c4ccccc4ccc3c2cc1OC	.	.	.	.	.	/	/
Cc1cc(-c2ccccc2)nc(N/N=C/c2ccc(O)cc2O)n1	.	.	11	.	.	11	.
COc1cccc(S(=O)(=O)N2CCC3(CC2)CN[C@@H](CO)c2[nH]c4cc(OC)ccc4c23)c1	.	/	/	/	/	/	/
O=S(=O)(Nc1cc2nc3ccccc3nc2n1Cc1ccccc1)c1ccc(Cl)cc1	78	.	30	.	.	28	.	GFP quench DR=.
C[C@H]1CCCCO[C@H](CN(C)C(=O)Nc2ccccc2)[C@@H](C)CN([C@@H](C)CO)C(=O)c2cc(NC(=O)Nc3ccc(F)cc3)ccc2O1	.	/	/	/	/	/	/
COc1ccc(NC(C)=O)cc1NC(C)C(=O)Nc1cccc(S(=O)(=O)N2CCOCC2)c1 (stereo not drawn)	.	.	.	.	.	/	/
Cc1cc(C)nc(NC(=O)c2c(Cl)cccc2Cl)n1	.	.	4.4	.	.	.	.
